Active and inactive are the calls of the source. The calls are words filed in the database; no cut-off is given here.
Experiments:
[1] = Inhibition of insect cell COX2 at 200 ug/mL
In short: (§1)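 COX-II was an insect cell lysate preparation, diluted in Tris at pH 7.0 to about 1.5 mg protein/mL. O2 uptake was measured at 37 °C by oxygen electrode. Mixture: 0.1 M Tris at pH 7.0, phenol, hemoglobin and 100 µmol arachidonic acid. Compound was added in DMSO, and the reaction was started by adding enzyme protein.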

[2] = molecular target: T1, Prostaglandin G/H synthase 1 (Ovis aries) (UniProt P05979); experiment: Inhibition of sheep COX1
T1 sequence (whole entry): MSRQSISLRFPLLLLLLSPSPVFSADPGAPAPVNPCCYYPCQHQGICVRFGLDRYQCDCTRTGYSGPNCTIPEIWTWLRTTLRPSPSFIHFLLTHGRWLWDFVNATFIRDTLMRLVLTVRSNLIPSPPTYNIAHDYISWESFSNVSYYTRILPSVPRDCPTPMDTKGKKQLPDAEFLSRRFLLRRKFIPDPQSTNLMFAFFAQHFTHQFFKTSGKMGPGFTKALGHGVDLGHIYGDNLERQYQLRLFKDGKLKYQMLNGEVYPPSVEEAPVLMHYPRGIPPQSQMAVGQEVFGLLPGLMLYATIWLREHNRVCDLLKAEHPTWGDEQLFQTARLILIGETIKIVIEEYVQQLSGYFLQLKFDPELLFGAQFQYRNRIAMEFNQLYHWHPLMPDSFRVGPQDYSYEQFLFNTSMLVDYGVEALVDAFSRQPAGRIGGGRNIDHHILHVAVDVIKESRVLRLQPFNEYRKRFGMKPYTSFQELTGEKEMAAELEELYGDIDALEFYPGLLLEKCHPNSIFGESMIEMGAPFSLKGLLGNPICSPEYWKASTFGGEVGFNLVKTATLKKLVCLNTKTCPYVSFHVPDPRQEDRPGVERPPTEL
In short: (§2)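 COX-I. Initial rate of O2 uptake measured at 37 °C with an oxygen electrode. Mixture: 0.1 M Tris at pH 7.0, 1 mmol phenol, 85 µg hemoglobin and 100 µmol arachidonic acid. Compound was added in DMSO, with a DMSO-only control. Reaction was started with 5-25 µg microsomal protein. Results are expressed as % inhibition.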

[3] = Antioxidation activity assessed as inhibition of peroxidation of liposome at 60 ug/mL; type: physicochemical; conditions: artificial membrane
In short: (§3)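 Fe2+-initiated peroxidation of large unilamellar liposomes made from 1-stearoyl-2-linoleoyl-phosphocholine with the fluorescent probe 3-[p-(6-phenyl)-1,3,5-hexatrienyl]phenylpropionic acid. Liposomes were extruded through a 100 nm membrane. The assay used Chelex-treated HEPES buffer at pH 7.0 with NaCl, at 23 °C, with test agent in DMSO. Reaction was started with 20 µM FeCl2 (final). Fluorescence (excitation 384 nm) was read every 3 min for 21 min. Positive controls were at 10 µM final.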

[4] = molecular target: T1, Prostaglandin G/H synthase 1 (Ovis aries); conditions: 2.52 ug/mL
[5] = Antioxidation activity assessed as inhibition of peroxidation of liposome at 2.20 ug/mL; type: physicochemical; conditions: artificial membrane; in short: as §3
[6] = Antioxidation activity assessed as inhibition of peroxidation of liposome at 1.66 ug/mL; type: physicochemical; conditions: artificial membrane; in short: as §3
[7] = molecular target: T1, Prostaglandin G/H synthase 1 (Ovis aries); experiment: Inhibition of sheep COX1 at 125 ug/mL; in short: as §2
[8] = Antioxidation activity assessed as inhibition of peroxidation of liposome; type: physicochemical; conditions: artificial membrane; in short: as §3
[9] = Inhibition of insect cell COX2 at 125 ug/mL; in short: as §1
[10] = molecular target: T1, Prostaglandin G/H synthase 1 (Ovis aries); experiment: Inhibition of sheep COX1 at 200 ug/mL; in short: as §2
[11] = molecular target: T1, Prostaglandin G/H synthase 1 (Ovis aries); conditions: 180 ug/mL
[12] = Antioxidation activity assessed as inhibition of peroxidation of liposome at 4.31 ug/mL; type: physicochemical; conditions: artificial membrane; in short: as §3
[13] = molecular target: T1, Prostaglandin G/H synthase 1 (Ovis aries); conditions: 2.06 ug/mL
[14] = Antioxidation activity assessed as inhibition of peroxidation of liposome at 1.80 ug/mL; type: physicochemical; conditions: artificial membrane
In short: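 Large unilamellar liposomes (100 nm extrusion) of 1-stearoyl-2-linoleoyl phosphatidylcholine carrying a phenylhexatrienyl-phenylpropionic acid fluorescent probe, in Chelex-treated HEPES pH 7.0 with NaCl. Test compound added in DMSO. Peroxidation started with FeCl2 (20 µM Fe2+ final) at 23 °C. Fluorescence (excitation 384 nm) read every 3 min for 21 min; the fall in relative intensity gives the peroxidation rate.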

In the case of `COc1ccc(-c2cc(=O)c3c(OC)cc(O[C@@H]4O[C@H](CO[C@H]5OC[C@@H](O)[C@H](O)[C@H]5O)[C@@H](O)[C@H](O)[C@H]4O)cc3o2)cc1OC`, the Activity [1] is reported as “inactive”, the Activity [2] is reported as “inactive” and the “inhibition (INH)” value [3] is reported as 98%.

In the case of `COc1ccc(-c2cc(=O)c3c(OC)cc(O[C@@H]4O[C@H](CO[C@H]5OC[C@@H](O)[C@H](O)[C@H]5O)[C@@H](O)[C@H](O)[C@H]4O)cc3o2)cc1`, the Activity [1] is reported as “inactive”, the Activity [2] is reported as “inactive” and the “inhibition (INH)” value [3] is reported as 78%.

`COc1ccc2cc([C@H](C)C(=O)O)ccc2c1` gave an inhibition [4] of 58%.

For `Cc1cc(C(C)(C)C)c(O)c(C(C)(C)C)c1` [BUTYLATED HYDROXYTOLUENE], the “inhibition (INH)” value [5] was 81%.

With `CC(C)(C)c1cc(O)ccc1O` [E319] the “inhibition (INH)” value [6] was 90%.

For `COc1cc(/C=C/CO)c(OC)c(O[C@@H]2O[C@H](CO)[C@@H](O)[C@H](O)[C@H]2O)c1`, the inhibition [7] was 9.2%, the Activity [8] was “Not Active” and the Activity [9] was “inactive”.

With `COc1cc(O[C@@H]2O[C@H](CO[C@H]3OC[C@@H](O)[C@H](O)[C@H]3O)[C@@H](O)[C@H](O)[C@H]2O)cc2oc(-c3ccc(O)cc3)cc(=O)c12` the Activity [1] was “inactive”, the inhibition [10] was 12.5% and the “inhibition (INH)” value [3] was 71%.

For `CC(=O)Oc1ccccc1C(=O)O`, the inhibition [11] was 52.1%.

For VITAMIN E, the “inhibition (INH)” value [12] was 7%.

For `COc1ccc(-c2cc(=O)c3c(OC)cc(O[C@@H]4O[C@H](CO[C@H]5O[C@H](C)[C@@H](O)[C@H](O)[C@H]5O)[C@@H](O)[C@H](O)[C@H]4O)cc3o2)cc1OC`, the Activity [1] was “inactive”, the Activity [2] was “inactive” and the “inhibition (INH)” value [3] was 67%.

`CC(C)Cc1ccc(C(C)C(=O)O)cc1` (configuration not stated) gave an inhibition [13] of 53.3%.

For `COc1ccc(O)c(C(C)(C)C)c1.COc1ccc(O)cc1C(C)(C)C` [BUTYLATED HYDROXYANISOLE], the “inhibition (INH)” value [14] was 91%.

From ChEMBL document CHEMBL1144143, “Phenolic glycosides from Dirca palustris” (J Nat Prod, 1999)
